Common to all, as to assay type: functional
The subject of experiment [1] is Rattus norvegicus. In words: Activity to induce the elevation of phospholipids in plasma lipids of male Wistar rats after the sc administration of 5 mg/kg/day. Conditions: route subcutaneous. In outline:
(§1)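 Normal-diet Wistar rats were given the test agent once daily for 4 days and killed on day 5 after an overnight fast. Total plasma phospholipids (EDTA plasma) were measured chemically by the molybdate/vanadate reaction or enzymatically (phospholipid B test). Values are % of vehicle controls.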

Experiment [2] concerns Rattus norvegicus. Kind of experiment: Activity to induce the elevation of triglycerides in plasma lipids of male Wistar rats after the sc administration of 5 mg/kg/day. Conditions: route subcutaneous. In outline:
(§2)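 Daily dosing of normal-diet Wistar rats ran for 4 days, with sacrifice on day 5 after an overnight fast. Plasma was collected by decapitation into EDTA. Total triglycerides were measured enzymatically and expressed as % change relative to the vehicle control group.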

Experiment [3] deals with Rattus norvegicus. In words: Activity to induce the elevation of alpha/beta cholesterol ratio in plasma lipids of male Wistar rats after the sc administration of 5 mg/kg/day. Conditions: route subcutaneous. The method in brief: (§3)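 Rats (Wistar, normal diet) were treated daily for 4 days and fasted overnight, and EDTA plasma was taken on day 5. Total cholesterol was measured enzymatically, and β-lipoprotein cholesterol after heparin-CaCl2 precipitation. The α/β-cholesterol ratio is reported as % change from vehicle-treated controls.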

Experiment [4] concerns Rattus norvegicus. Kind of experiment: Activity to induce the elevation of HDL(High Density Lipoproteins)-Cholesterol in plasma lipids of male Wistar rats after the sc administration of 5 mg/kg/day. To be noted: route subcutaneous. The method in brief:
(§4)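 Wistar rats on a normal diet were dosed daily for 4 days at the dose and route given. On day 5, after an overnight fast, they were killed under ether and blood was taken by decapitation into EDTA. Plasma HDL cholesterol was measured after heparin-CaCl2 precipitation of VLDL/LDL and is expressed as % change versus a vehicle control group.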

Experiment [5] concerns Rattus norvegicus. Kind of experiment: Activity to induce the elevation of triglycerides of male Wistar rats after po administration of 100 mg/kg/day. The method in brief: as §2
The species named for experiment [6] is Rattus norvegicus. In words: Activity to induce the elevation of alpha/beta cholesterol ratio of male Wistar rats. Details: concentration or dose not given beside the values. In outline: (§5)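 Wistar rats on normal diet; groups were vehicle control, an internal-standard diphosphonate, and test compounds. Dosed daily for 4 days; diphosphonates were dissolved in water or suspended in 1% (carboxymethyl)cellulose, 4 mL/kg. On day 5, after overnight fast, rats were killed under ether. EDTA plasma was assayed enzymatically for HDL-C after heparin-CaCl2 precipitation of VLDL/LDL, phospholipids, triglycerides and α/β-cholesterol ratio. Results are given as % of control.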

Experiment [7] relates to Rattus norvegicus. In words: Activity to induce the elevation of alpha/beta cholesterol ratio of male Wistar rats after po administration of 100 mg/kg/day. The method in brief: as §3
Experiment [8] is filed under the species Rattus norvegicus. In words: Activity to induce the elevation of phospholipids of male Wistar rats. Details: concentration or dose not given beside the values. The method in brief: as §5
In experiment [9] the test system is Rattus norvegicus. In words: Activity to induce the elevation of phospholipids of male Wistar rats after po administration of 100 mg/kg/day. The method in brief: as §1
The species named for experiment [10] is Rattus norvegicus. Kind of experiment: Activity to induce the elevation of triglycerides of male Wistar rats. Details: concentration or dose not given beside the values. The method in brief:
as §5

Experiment [11] is filed under the species Rattus norvegicus. In words: Activity to induce the elevation of HDL(High Density Lipoproteins)-Cholesterol of male Wistar rats. On the set-up: concentration or dose not given beside the values. The method in brief:
as §5

Experiment [12] deals with Rattus norvegicus. In words: Activity to induce the elevation of HDL(High Density Lipoproteins)-Cholesterol of male Wistar rats after po administration of 100 mg/kg/day. In outline: as §4

Structures are written as SMILES.

Two molecules from ChEMBL document CHEMBL1123811, “gem-Diphosphonate and gem-phosphonate-phosphate compounds with specific high density lipoprotein inducing activity” (1987) can be followed below.

For the molecule `C[C@]12CC[C@@H]3c4ccc(O)cc4CC[C@H]3[C@@H]1CC[C@@H]2O` [ESTRADIOL], the Control in experiment [1] is reported as -77%; in experiment [2], -51%; in experiment [3], -47%; in [4], -83%.
With `COP(=O)(OC)OC(c1ccc(Cl)cc1)P(=O)(OC)OC` (configuration not stated) [MIFOBATE], the Control in experiment [5] is 0%; in experiment [7] it was 52%; in experiment [9] it was 17%; in [12], 26%. Moreover, the “Percent change in alpha/beta cholesterol ratio versus control” value in experiment [6] was 180%. Also, the “Plasma phospholipids, % change versus control” value in experiment [8] worked out at 26%. Further, the “Percent change in plasma triglycerides versus control” value in experiment [10] came out at 0%. Moreover, the “HDL-cholesterol change relative to control (%)” value in experiment [11] worked out at 157%.
